{"source": "ChEMBL document CHEMBL2057186", "about": "“Application of the bicyclo[1.1.1]pentane motif as a nonclassical phenyl ring bioisostere in the design of a potent and orally active γ-secretase inhibitor” (J Med Chem, 2012)", "key": {"Mus musculus [1]": {"tested_on": "Mus musculus", "assay": "Antialzheimer activity in 129/sve mouse assessed as reduction in amyloid beta42 level in brain at 30 mg/kg, po administered as single dose measured at 5 hrs by ELISA relative to vehicle treated control", "format": "functional", "design": "scale not given: the % may be the effect or the level left", "method_in_brief": "(§1)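 Wild-type male 129/sve mice received a single oral dose in Phosal 50 PG/Tween 80 vehicle. Aβ40 was measured in brain, CSF and plasma and Aβ42 in brain over a time course. Levels are expressed as % of vehicle-treated animals. Values are mean ± SEM, n = 5 or 8 per time point.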"}, "Mus musculus [2]": {"tested_on": "Mus musculus", "assay": "Antialzheimer activity in 129/sve mouse assessed as reduction in amyloid beta40 level in plasma at 30 mg/kg, po administered as single dose measured at 1 hr by ELISA relative to vehicle treated control", "format": "functional", "design": "scale not given: the % may be the effect or the level left", "method_in_brief": "as §1"}, "[3]": {"assay": "AUC (last) in 129/sve mouse brain at 30 mg/kg, po administered as single dose by LC-MS/MS analysis", "format": "ADME, organism-based", "design": "time 0 - last, dose 30 mg/kg, route oral", "method_in_brief": "(§2)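 Wild-type male 129/sve mice received a single oral dose in 98% (v/v) Phosal 50 PG / 2% Tween 80. Drug was measured in plasma, brain and CSF. Study was nonserial, so AUC came from mean matrix concentrations at each time point. Values are mean ± SD (n = 4 or 5).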"}, "[4]": {"assay": "AUC (last) in 129/sve mouse cerebrospinal fluid at 30 mg/kg, po administered as single dose by LC-MS/MS analysis", "format": "ADME, organism-based", "design": "time 0 - last, dose 30 mg/kg, route oral", "method_in_brief": "as §2"}, "[5]": {"assay": "Fraction unbound in 129/sve mouse brain at 30 mg/kg, po administered as single dose", "format": "ADME, organism-based", "design": "dose 30 mg/kg, route oral"}, "[6]": {"assay": "Apparent permeability from apical to basal side of dog RRCK cells", "format": "ADME, cell-based, Canis lupus familiaris, MDCKII-LE", "conditions": "MDCK; call rule not given here", "method_in_brief": "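Absorptive (A to B) permeability was measured in RRCK cells, a Madin–Darby canine kidney subline isolated for low transporter activity. It estimates intrinsic passive permeability.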"}, "[7]": {"assay": "Thermodynamic solubility of the compound at pH 6.5", "format": "physicochemical", "conditions": "buffer, read-out: Therm_solubility", "method_in_brief": "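Thermodynamic solubility was measured in aqueous buffer at pH 6.5 and at pH 7.4.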"}, "Cytochrome P450 1A2": {"biological_target": "T1, Cytochrome P450 1A2 (Homo sapiens, UniProt P05177)", "T1 sequence (P05177 whole entry)": "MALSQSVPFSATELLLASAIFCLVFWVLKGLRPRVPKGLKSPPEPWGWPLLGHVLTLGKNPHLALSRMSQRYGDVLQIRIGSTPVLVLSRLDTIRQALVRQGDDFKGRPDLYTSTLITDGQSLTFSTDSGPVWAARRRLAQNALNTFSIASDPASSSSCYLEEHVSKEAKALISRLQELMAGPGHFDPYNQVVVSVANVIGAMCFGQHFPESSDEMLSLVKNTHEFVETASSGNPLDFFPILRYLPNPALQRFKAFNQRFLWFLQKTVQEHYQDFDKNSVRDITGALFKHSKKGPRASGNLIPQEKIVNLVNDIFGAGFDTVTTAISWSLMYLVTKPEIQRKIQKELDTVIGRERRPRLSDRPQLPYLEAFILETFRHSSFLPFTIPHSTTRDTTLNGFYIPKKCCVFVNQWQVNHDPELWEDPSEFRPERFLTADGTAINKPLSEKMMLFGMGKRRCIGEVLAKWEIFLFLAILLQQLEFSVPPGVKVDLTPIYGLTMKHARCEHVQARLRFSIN", "assay": "Inhibition of CYP1A2 in human liver microsomes using tacrine as substrate", "format": "ADME, Microsome"}, "Cytochrome P450 2C9": {"biological_target": "Cytochrome P450 2C9 (Homo sapiens, UniProt P11712)", "sequence (P11712 whole entry)": "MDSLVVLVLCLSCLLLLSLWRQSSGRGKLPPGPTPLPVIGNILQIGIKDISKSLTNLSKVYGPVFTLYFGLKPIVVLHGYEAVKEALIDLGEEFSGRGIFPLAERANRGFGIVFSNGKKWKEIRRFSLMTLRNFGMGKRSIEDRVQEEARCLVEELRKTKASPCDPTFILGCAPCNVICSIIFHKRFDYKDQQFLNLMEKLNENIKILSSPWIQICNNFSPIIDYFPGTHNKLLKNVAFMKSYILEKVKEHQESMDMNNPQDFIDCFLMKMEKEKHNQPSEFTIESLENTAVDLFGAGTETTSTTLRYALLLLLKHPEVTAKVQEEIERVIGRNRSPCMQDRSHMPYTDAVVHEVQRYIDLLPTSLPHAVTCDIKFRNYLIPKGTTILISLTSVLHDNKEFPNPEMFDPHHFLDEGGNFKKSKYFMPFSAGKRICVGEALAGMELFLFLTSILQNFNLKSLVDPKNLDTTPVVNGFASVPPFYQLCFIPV", "assay": "Inhibition of CYP2C9 in human liver microsomes using diclofenac as substrate", "format": "ADME, Microsome"}, "Cytochrome P450 2D6": {"biological_target": "Cytochrome P450 2D6 (Homo sapiens, UniProt P10635)", "sequence (P10635 whole entry)": "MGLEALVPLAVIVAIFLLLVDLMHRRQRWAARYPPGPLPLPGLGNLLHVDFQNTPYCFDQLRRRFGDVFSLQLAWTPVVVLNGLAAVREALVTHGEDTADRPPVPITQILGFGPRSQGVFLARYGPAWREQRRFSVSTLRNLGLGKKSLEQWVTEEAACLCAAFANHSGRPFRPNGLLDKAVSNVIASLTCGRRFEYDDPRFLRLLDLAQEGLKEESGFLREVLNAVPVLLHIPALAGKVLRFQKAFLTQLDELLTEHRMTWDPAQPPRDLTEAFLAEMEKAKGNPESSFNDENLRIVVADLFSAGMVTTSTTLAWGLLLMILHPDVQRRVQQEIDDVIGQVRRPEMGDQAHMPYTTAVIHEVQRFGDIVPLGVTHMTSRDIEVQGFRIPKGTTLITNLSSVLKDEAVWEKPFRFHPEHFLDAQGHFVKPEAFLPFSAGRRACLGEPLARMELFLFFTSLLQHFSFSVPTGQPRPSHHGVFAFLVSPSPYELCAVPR", "assay": "Inhibition of CYP2D6 in human liver microsomes using dextromethorphan as substrate", "format": "ADME, Microsome"}, "Cytochrome P450 3A4": {"biological_target": "Cytochrome P450 3A4 (Homo sapiens, UniProt P08684)", "sequence (P08684 whole entry)": "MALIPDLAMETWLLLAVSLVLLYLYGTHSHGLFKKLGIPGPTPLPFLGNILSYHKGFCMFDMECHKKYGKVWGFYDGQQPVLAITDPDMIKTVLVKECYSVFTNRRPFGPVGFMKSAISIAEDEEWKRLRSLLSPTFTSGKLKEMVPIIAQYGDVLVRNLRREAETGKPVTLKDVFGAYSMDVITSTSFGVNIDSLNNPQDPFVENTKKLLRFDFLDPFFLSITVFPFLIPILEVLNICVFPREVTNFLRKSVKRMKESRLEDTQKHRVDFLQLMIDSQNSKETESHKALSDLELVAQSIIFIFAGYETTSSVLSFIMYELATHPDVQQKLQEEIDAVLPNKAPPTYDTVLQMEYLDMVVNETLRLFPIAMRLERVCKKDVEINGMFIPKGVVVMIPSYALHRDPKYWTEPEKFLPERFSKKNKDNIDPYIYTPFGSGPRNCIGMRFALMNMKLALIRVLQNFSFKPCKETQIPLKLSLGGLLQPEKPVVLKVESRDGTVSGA", "assay": "Inhibition of CYP3A4 in human liver microsomes using midazolam as substrate", "format": "ADME, Microsome"}, "[8]": {"biological_target": "Voltage-gated inwardly rectifying potassium channel KCNH2 (Homo sapiens, UniProt Q12809)", "sequence (Q12809 whole entry)": "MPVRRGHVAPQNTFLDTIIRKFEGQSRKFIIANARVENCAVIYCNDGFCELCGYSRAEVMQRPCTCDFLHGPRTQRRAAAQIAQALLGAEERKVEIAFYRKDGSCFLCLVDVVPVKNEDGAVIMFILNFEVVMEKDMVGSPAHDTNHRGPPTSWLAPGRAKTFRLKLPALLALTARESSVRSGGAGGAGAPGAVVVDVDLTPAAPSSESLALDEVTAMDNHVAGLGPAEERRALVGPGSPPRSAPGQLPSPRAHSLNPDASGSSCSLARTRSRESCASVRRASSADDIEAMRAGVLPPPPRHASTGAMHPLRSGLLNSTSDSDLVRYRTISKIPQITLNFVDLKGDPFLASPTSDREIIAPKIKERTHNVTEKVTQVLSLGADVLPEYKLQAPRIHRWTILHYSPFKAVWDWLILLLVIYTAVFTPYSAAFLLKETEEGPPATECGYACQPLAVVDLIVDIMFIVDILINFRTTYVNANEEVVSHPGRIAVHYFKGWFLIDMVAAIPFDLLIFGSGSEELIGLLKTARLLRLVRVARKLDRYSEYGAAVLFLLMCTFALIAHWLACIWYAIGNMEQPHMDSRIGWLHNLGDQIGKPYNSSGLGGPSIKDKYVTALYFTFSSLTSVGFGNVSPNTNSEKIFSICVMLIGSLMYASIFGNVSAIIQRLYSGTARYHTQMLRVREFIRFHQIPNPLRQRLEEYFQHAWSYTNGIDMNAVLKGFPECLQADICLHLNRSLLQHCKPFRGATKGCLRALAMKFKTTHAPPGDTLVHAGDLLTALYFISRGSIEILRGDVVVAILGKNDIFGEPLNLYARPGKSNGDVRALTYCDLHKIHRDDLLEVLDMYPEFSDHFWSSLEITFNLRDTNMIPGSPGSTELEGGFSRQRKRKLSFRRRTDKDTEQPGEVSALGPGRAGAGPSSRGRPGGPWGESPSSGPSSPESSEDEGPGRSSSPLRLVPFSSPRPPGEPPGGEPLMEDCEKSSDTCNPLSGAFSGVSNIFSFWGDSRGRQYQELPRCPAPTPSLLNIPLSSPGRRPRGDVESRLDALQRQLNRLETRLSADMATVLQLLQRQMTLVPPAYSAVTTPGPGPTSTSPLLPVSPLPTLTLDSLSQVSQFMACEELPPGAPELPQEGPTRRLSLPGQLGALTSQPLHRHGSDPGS", "assay": "Displacement of dofetilide from human ERG"}, "[9]": {"assay": "Tmax in Sprague-Dawley rat at 5 mg/kg, po", "format": "ADME, organism-based", "design": "dose 5 mg/kg, route oral", "conditions": "in vivo", "method_in_brief": "(§3)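 Female rats were dosed once, 1 mg/kg iv (2 mL/kg, 0.5 mg/mL) or 5 mg/kg po (10 mL/kg, 0.5 mg/mL). Vehicle was 40% (w/v) hydroxypropyl-β-cyclodextrin. Plasma was sampled to 24 h. Values are means ± SEM (n = 3).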"}, "[10]": {"assay": "AUC (0 to 24 hrs) in Sprague-Dawley rat at 1 mg/kg, iv", "format": "ADME, organism-based", "design": "time < 24 hr, dose 1 mg/kg, route intravenous", "conditions": "plasma", "method_in_brief": "(§4)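 Single-dose PK in female rats; iv at 1 mg/kg (2 mL/kg, 0.5 mg/mL) and po at 5 mg/kg (10 mL/kg, 0.5 mg/mL), both formulated in 40% (w/v) hydroxypropyl-β-cyclodextrin.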"}, "[11]": {"assay": "AUC (0 to 24 hrs) in Sprague-Dawley rat at 5 mg/kg, po", "format": "ADME, organism-based", "design": "time < 24 hr, dose 5 mg/kg, route oral", "conditions": "plasma", "method_in_brief": "as §4"}, "[12]": {"assay": "Half life in Sprague-Dawley rat at 1 mg/kg, iv", "format": "ADME, organism-based", "design": "dose 1 mg/kg, route intravenous", "conditions": "in vivo", "method_in_brief": "as §3"}, "[13]": {"assay": "Plasma clearance in Sprague-Dawley rat at 1 mg/kg, iv", "format": "ADME, organism-based", "design": "dose 1 mg/kg, route intravenous", "method_in_brief": "as §3"}, "[14]": {"assay": "Tmax in 129/sve mouse plasma at 30 mg/kg, po administered as single dose by LC-MS/MS analysis", "format": "ADME, organism-based", "design": "dose 30 mg/kg, route oral", "method_in_brief": "(§5)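 Single-dose oral PK in wild-type male 129/sve mice. Formulation was 98% (v/v) Phosal 50 PG with 2% Tween 80. Compound was measured in plasma, brain and CSF. Values are means ± standard deviations (n = 4 or 5).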"}, "[15]": {"assay": "Cmax in 129/sve mouse brain at 30 mg/kg, po administered as single dose by LC-MS/MS analysis", "format": "ADME, organism-based", "design": "dose 30 mg/kg, route oral", "method_in_brief": "as §5"}, "[16]": {"assay": "Tmax in 129/sve mouse brain at 30 mg/kg, po administered as single dose by LC-MS/MS analysis", "format": "ADME, organism-based", "design": "dose 30 mg/kg, route oral", "method_in_brief": "as §5"}, "[17]": {"assay": "Ratio of drug level in brain to plasma in 129/sve mouse at 30 mg/kg, po administered as single dose by LC-MS/MS analysis", "format": "ADME, organism-based", "design": "dose 30 mg/kg, route oral", "conditions": "read-out: BPR", "method_in_brief": "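Wild-type male 129/sve mice were dosed orally once in 98% Phosal 50 PG/2% Tween 80. Brain/plasma ratio was taken as AUC_brain/AUC_plasma, using mean-concentration AUCs from a nonserial design.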"}, "[18]": {"assay": "Ratio of unbound fraction in brain to unbound fraction in plasma in 129/sve mouse at 30 mg/kg, po administered as single dose by LC-MS/MS analysis", "format": "ADME, organism-based", "design": "dose 30 mg/kg, route oral", "conditions": "in vivo", "method_in_brief": "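Single oral dose of 30 mg/kg in wild-type male 129/sve mice, formulated in 98% (v/v) Phosal 50 PG with 2% Tween 80. Brain, CSF and plasma were sampled nonserially over time, and AUC was taken from mean matrix concentrations. Brain availability = (f_u,brain × [brain]) / (f_u,plasma × [plasma]), with n = 4–5 per group.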"}, "[19]": {"assay": "Cmax in 129/sve mouse cerebrospinal fluid at 30 mg/kg, po administered as single dose by LC-MS/MS analysis", "format": "ADME, organism-based", "design": "dose 30 mg/kg, route oral", "method_in_brief": "as §5"}, "[20]": {"assay": "Tmax in 129/sve mouse cerebrospinal fluid at 30 mg/kg, po administered as single dose by LC-MS/MS analysis", "format": "ADME, organism-based", "design": "dose 30 mg/kg, route oral", "method_in_brief": "as §5"}, "Mus musculus [21]": {"tested_on": "Mus musculus", "assay": "Antialzheimer activity in 129/sve mouse assessed as reduction in amyloid beta40 level in brain at 30 mg/kg, po administered as single dose measured at 5 hrs by ELISA relative to vehicle treated control", "format": "functional", "design": "scale not given: the % may be the effect or the level left", "method_in_brief": "as §1"}, "Gamma-secretase": {"biological_target": "Gamma-secretase", "assay": "Inhibition of gamma secretase-mediated amyloid beta42 production in human H4 cells expressing human wild-type APP"}}, "data": [{"smiles": "NC(=O)[C@@H](CCC(F)(F)F)N(CC12CC(c3ncon3)(C1)C2)S(=O)(=O)c1ccc(Cl)cc1", "values": [{"measurement": "Activity", "setting": "Mus musculus [1]", "value": 31, "unit": "%"}, {"measurement": "Activity", "setting": "Mus musculus [2]", "value": 59, "unit": "%"}, {"measurement": "AUC(0-t)", "setting": "[3]", "value": 12, "unit": "µM·h"}, {"measurement": "AUC(0-t)", "setting": "[4]", "value": 0.118, "unit": "µM·h"}, {"measurement": "fraction unbound", "setting": "[5]", "value": 0.026}, {"measurement": "Papp A→B", "setting": "[6]", "value": 19.3, "unit": "×10⁻⁶ cm/s"}, {"measurement": "solubility thermodynamic", "setting": "[7]", "value": 19.7, "unit": "µM"}, {"measurement": "inhibition (INH)", "setting": "Cytochrome P450 1A2", "value": "Not Active"}, {"measurement": "inhibition (INH)", "setting": "Cytochrome P450 2C9", "value": "Not Active"}, {"measurement": "inhibition (INH)", "setting": "Cytochrome P450 2D6", "value": "Not Active"}, {"measurement": "inhibition (INH)", "setting": "Cytochrome P450 3A4", "value": "Not Active"}, {"measurement": "Activity", "setting": "[8]", "value": "Not Active"}, {"measurement": "Tmax", "setting": "[9]", "value": 2, "unit": "h"}, {"measurement": "AUC(0-t) at 24 h", "setting": "[10]", "value": 2.54, "unit": "µM·h"}, {"measurement": "AUC(0-t) at 24 h", "setting": "[11]", "value": 19.4, "unit": "µM·h"}, {"measurement": "half-life", "setting": "[12]", "value": 2.18, "unit": "h"}, {"measurement": "clearance", "setting": "[13]", "value": 13.3, "unit": "mL/min/kg"}, {"measurement": "Tmax", "setting": "[14]", "value": 1, "unit": "h"}, {"measurement": "Cmax", "setting": "[15]", "value": 5600, "unit": "nM"}, {"measurement": "Tmax", "setting": "[16]", "value": 1, "unit": "h"}, {"measurement": "Kp", "setting": "[17]", "value": 0.84}, {"measurement": "Ratio", "setting": "[18]", "value": 0.62}, {"measurement": "Cmax", "setting": "[19]", "value": 53, "unit": "nM"}, {"measurement": "Tmax", "setting": "[20]", "value": 1, "unit": "h"}, {"measurement": "Activity", "setting": "Mus musculus [21]", "value": 64, "unit": "%"}, {"measurement": "IC50", "setting": "Gamma-secretase", "value": 178, "unit": "pM"}]}]}
